# GRIN3A LBD mod: modulates the human NR3A ligand-binding domain | Tm shift relative to glycine control, % at 25 µM | AID 1259313 | NR3A LBD differential scanning fluorimetry, Tm shift; 0% = protein alone, 100% = glycine-bound protein | 340,000 compounds, 2.5% hits;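 active = melting temperature shift of at least 10% of the positive control shift, at one fixed dose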
# SENP1 FRET inh: inhibitors of human SENP1 SUMO protease catalytic domain; recombinant SENP1 catalytic domain, CyPet-SUMO1-YPet FRET cleavage; inhibition, % at 10 µM; 360,000 compounds, 0.21% hits; AID 624204;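 active = inhibition at least 30% at 10 µM, raw YFP signal under a set limit, fluorescence ratio 0.5 to 1.5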
#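 Test system: human SENP1 catalytic domain; medium: Tris pH 8 buffer plus EDTA, NaCl, BME, BSA, NP40, catalase; incubation: 50 min reaction at room temperature; technique: FRET, CFP and YFP emission; controls: no-enzyme low control and enzyme-plus-DMSO high control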
# EBI2 antag: EBI2 (human) antagonism; EBI2 beta-arrestin recruitment, luminescence, 7a,25-OHC stimulated; P32249; inhibition, % at 5 µM; 360,000 compounds, 0.81% hits; AID 651636; in the data active = inhibition above about 38%;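 also: enzyme fragment complementation signal reports receptor beta-arrestin coupling in cells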
# Target sequence (P32249 whole entry, looked up, the tested form may be a part): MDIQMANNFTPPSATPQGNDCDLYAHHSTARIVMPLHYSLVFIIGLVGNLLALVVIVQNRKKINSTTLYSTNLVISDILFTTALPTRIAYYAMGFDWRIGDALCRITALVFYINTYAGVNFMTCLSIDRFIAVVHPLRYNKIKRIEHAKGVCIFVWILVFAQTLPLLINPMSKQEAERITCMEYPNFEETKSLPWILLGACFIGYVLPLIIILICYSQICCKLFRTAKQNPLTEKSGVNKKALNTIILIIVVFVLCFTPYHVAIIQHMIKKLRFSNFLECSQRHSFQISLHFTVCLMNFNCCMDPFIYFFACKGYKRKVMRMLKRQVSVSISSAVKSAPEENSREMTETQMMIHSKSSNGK
# MPTP inh: blocks calcium-induced mitochondrial swelling. inhibition, % at 10 µM. isolated mouse mitochondria, Ca2+ swelling absorbance, 30 min. 360,000 compounds, 1.4% hits;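 active = inhibition of 50% or more, scaled per plate between neutral and stimulator controls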
# Rh123 counter: Rhodamine 123 counter-screen of mitochondrial pore hits | shares compounds with MPTP inh | isolated mitochondria, membrane potential, Rhodamine 123 fluorescence | inhibition, % at 10 µM | 5,000 compounds, 78% hits; in the data active = inhibition above about 22%
# MPTP swell DR: MPTP inhibition, dose response swelling confirmation | shares compounds with MPTP inh | isolated mitochondria swelling, absorbance | IC50, µM | 780 compounds, 58% hits | AID 651561; in the data active = IC50 below about 20 µM
# MPTP cs DR: active in counter-screen for permeability transition pore inhibitors. 780 compounds, 49% hits. AID 651564. IC50, µM. shares compounds with MPTP inh. isolated mitochondria counterscreen, fluorescence read-out; in the data active = IC50 below about 80 µM
# Numbers stand for hits; 0 = inactive; - = no result given. An excerpt weighted towards active compounds, which were near 4.4% of everything screened.
SMILES,GRIN3A LBD mod,SENP1 FRET inh,EBI2 antag,MPTP inh,Rh123 counter,others
COc1ccc(NC(=O)CN(C)C(=O)c2oc3ccccc3c2C)cc1,0,0,0,0,-,
O=C(Nc1cccc(OC(F)(F)F)c1)C1Cc2c(-c3ccco3)ccnc2O1 (stereo not drawn),-,0,0,0,-,
O=C(NC(=O)c1ccccc1O)c1ccc(C(F)(F)F)cc1,0,0,0,0,-,
CC1(C)C2CC=C(/C=N/NC(=O)c3ccccc3O)C1C2 (stereo not drawn),0,0,0,50.1,71.0,
COc1cccc(NC(=O)Cn2nnc(C(=O)NCc3ccc4c(c3)OCO4)c2N)c1,0,0,0,0,-,
O=C(/C=C/c1ccc(F)cc1)NC(=S)N1CCN(Cc2ccccc2)CC1,0,0,0,0,-,
Cc1ccn2c(C(=O)CSc3ccccc3Cl)c(C)nc2c1,13.6,0,0,0,-,
CC(C)N(Cc1cn(C)nc1-c1cccc(Cl)c1)Cc1nccn1C,0,0,0,0,-,
Cc1cc(C(=O)CSc2nnc(-c3ccc4c(c3)OCO4)o2)c(C)n1-c1ccc(F)cc1,0,0,0,94,42,
CCCC1CC(C#N)N(N(C)C)C1=C(C#N)C#N (stereo not drawn),0,0,0,0,-,
O=C(Nc1nc(-c2cc(Cl)sc2Cl)cs1)c1ccc(Br)s1,0,0,0,103.7,0,
O=C(Cc1n[nH]c(=O)c2ccccc12)N1CCN(S(=O)(=O)c2ccc(F)c(Cl)c2)CC1,0,0,0,0,-,
COc1cc(OC)c2ccc(=O)oc2c1C(CCN1CCCC1)c1ccc2c(c1)OCO2 (stereo not drawn),0,0,0,0,-,
CCc1cc(Cn2nc(-c3ccccc3C)cc2C(=O)O)on1,0,0,0,0,-,
COc1ccc(C2CC(c3ccccc3)=NN2c2ccc(S(N)(=O)=O)cc2)cc1 (stereo not drawn),0,0,0,0,-,
N#CCCn1nc(-c2ccc(Br)cc2)cc1Nc1ccccc1NC(=O)C(F)(F)F,0,0,0,95,84,
Cc1nc(NC(=O)c2ccco2)sc1C(=O)O,0,0,0,0,-,
CCCOc1nc2c(c(=O)n(C)c(=O)n2C)n1C,-,0,0,0,-,
O=C(C1CC(=O)N(c2ccc(F)cc2)C1)N1CCCCCC1 (stereo not drawn),0,0,0,0,-,
O=C(CCCOc1ccccc1)N1CCN(S(=O)(=O)c2ccc(Cl)cc2)CC1,0,0,0,0,-,
COc1cc(/C=C/C(=O)Nc2ccc(S(=O)(=O)Nc3onc(C)c3C)cc2)cc(OC)c1OC,0,0,0,0,-,
CCCCCCCCNc1ncnc2ccccc12,0,0,0,102.9,87.4,
Cc1ccc(S(=O)(=O)N/N=C/c2cccc([N+](=O)[O-])c2)cc1,0,0,0,0,-,
COc1ccc(Oc2ccc(/C=C/C(=O)c3ccc(O)cc3)cc2[N+](=O)[O-])cc1,20.5,0,78.8,87.6,66.0,
COc1cccc(CNCCc2c[nH]c3ccccc23)c1OCc1ccccc1,0,0,0,85,60,
SMILES,GRIN3A LBD mod,SENP1 FRET inh,EBI2 antag,MPTP inh,Rh123 counter,others
CCOC(=O)c1cnc2ccc(OCC)cc2c1NCc1ccccc1OC,20,0,0,85,99,
CCOC(=O)N1CCC(N(C(=O)Nc2ccc(Cl)c(Cl)c2)C(C)CC)CC1 (stereo not drawn),0,0,0,80,95,
C=CCC1(CC=C)CCCN1C(=O)c1cc(COc2cncc(Cl)c2)on1,-,0,0,76.9,96.0,
S=C(Nc1cc(Cl)cc(Cl)c1)NC1CCN(Cc2ccccc2)CC1,0,0,0,53.9,89.3,
Cc1ccc(C(=O)CSc2nnc(CNc3ccc(F)cc3)o2)cc1,0,0,0,0,-,
COc1ccccc1N1CC(C(=O)Nc2ccc(S(=O)(=O)N3CCCC3)cc2)CC1=O (stereo not drawn),0,0,0,0,-,
Fc1cccc(/C=N/Nc2ccccn2)c1,13,0,0,0,-,
CC(C)C[C@H]1CN(CCCC[C@H]2CNC(=O)C(=O)N2CCC2CCCCC2)C(=O)C(=O)N1CCC1CCCCC1,-,0,0,0,-,
O=C1Nc2ccccc2C(O)(C(=O)NCc2ccco2)N1c1ccc(Cl)cc1 (stereo not drawn),0,0,0,90,87,
Cn1nc(CC(=O)N2CCN(c3ccccc3)CC2)c2ccccc2c1=O,0,0,0,0,-,
